In data set [1] the test system is Trichophyton mentagrophytes. Put plainly: Antifungal activity against Trichophyton mentagrophytes ATCC 9972. Type of data set: functional. An outline of the steps:
(§1)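 Dermatophytes tested by CLSI M38-A2 microdilution in MOPS-buffered RPMI-1640 at pH 7.0. Inoculum 1-5 × 10^3 CFU/mL; compounds 250 to 0.24 µg/ml in twofold steps, final DMSO <1%. Incubated at 28 °C in a moist, dark chamber and read according to control growth. MIC is the lowest concentration with complete inhibition. MFC is the lowest concentration with no growth after duplicate subculture on SDA.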

In the next data set the test system is Candida tropicalis. Put plainly: Antifungal activity against Candida tropicalis C 131 2000. Format: functional. In outline:
(§2)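 CLSI M27-A3 broth microdilution in RPMI-1640 buffered to pH 7.0 with MOPS. Inoculum 1-5 × 10^3 CFU/mL. Compound twofold dilutions from 250 to 0.24 µg/ml, final DMSO <1%. Incubated at 35 °C in a moist, dark chamber and read at 48 h. MIC is the lowest concentration giving total growth inhibition. For MFC, 5 µL from clear wells was plated in duplicate on SDA; MFC is the lowest concentration with no growth.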

The next data set relates to Aspergillus fumigatus. Put plainly: Antifungal activity against Aspergillus fumigatus ATCC 26934. Format: functional. An outline of the steps: (§3)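 Broth microdilution per CLSI M38-A2 in RPMI-1640 with MOPS at pH 7.0. Inoculum 1-5 × 10^3 CFU/mL, with twofold compound dilutions spanning 250-0.24 µg/ml (final DMSO <1%). Plates incubated at 35 °C, moist and dark, and read when the control fungus had grown. MIC is total growth inhibition. MFC comes from subculturing clear wells in duplicate onto SDA.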

A further data set has as its system Aspergillus flavus. Put plainly: Antifungal activity against Aspergillus flavus ATCC 9170. Type of data set: functional. An outline of the steps:
as §3

A further data set has as its system Candida albicans. Put plainly: Antifungal activity against Candida albicans ATCC 10213. Type of data set: functional. An outline of the steps:
as §2

The next data set concerns Trichophyton rubrum. Put plainly: Antifungal activity against Trichophyton rubrum C 113 2000. Type of data set: functional. In outline:
as §1

Data set [2] can be described thus: Cytotoxicity against human erythrocytes assessed as hemolysis by spectrometric analysis. Type of data set: cell-based, Erythrocyte. In outline: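 Human heparinized red blood cells were washed in PBS at pH 7.0 and suspended at 4% in sterile 5% glucose. Compounds from DMSO stocks were diluted in 5% glucose to final concentrations of 250 to 0.24 µg/ml and incubated with the cells at 37 °C. Released hemoglobin was read at 540 nm. HC50 is the concentration giving 50% lysis relative to the drug-free value.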

The next data set relates to NCI-H460. Put plainly: Cytotoxicity against human H460 cells assessed as cell growth after 2 days by sulforhodamine B assay. Format: functional. Particulars: NCI-H460, 48 h. In outline:
(§4)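 NCI cell lines were run by the Monks method: cells were plated with compounds from DMSO stocks and incubated 2 days at 37 °C in 5% CO2, in duplicate. Cells were fixed with cold TCA, stained with 0.4% SRB, and the bound dye was solubilized in 10 mM tris-base and read at 515 nm. The zero-day control was subtracted, and GI50 was taken from the curves.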

The test system of the next data set is Saccharomyces cerevisiae. Put plainly: Antifungal activity against Saccharomyces cerevisiae ATCC 9763. Type of data set: functional. An outline of the steps: as §2
A further data set has as its system Nannizzia gypsea. Put plainly: Antifungal activity against Microsporum gypseum C 115 2000. Format: functional. An outline of the steps:
as §1

A further data set relates to MCF7. Put plainly: Cytotoxicity against human MCF7 cells assessed as cell growth after 2 days by sulforhodamine B assay. Type of data set: functional. The following applies: MCF7, 48 h. An outline of the steps: as §4
Background: In SRB staining, fixed cells bind dye roughly in proportion to their protein.

A further data set deals with Aspergillus niger. Put plainly: Antifungal activity against Aspergillus niger ATCC 9029. Type of data set: functional. In outline: as §3
In another data set the test system is SF-268. Put plainly: Cytotoxicity against human SF268 cells assessed as cell growth after 2 days by sulforhodamine B assay. Format: functional. The following applies: SF-268, 48 h. In outline:
as §4

In a further data set the test system is Cryptococcus neoformans. Put plainly: Antifungal activity against Cryptococcus neoformans ATCC 32264. Type of data set: functional. In outline: as §2

In brackets after ≈: the same amount, converted by molar mass.

Regarding `Cc1ccc(N2C(=O)C=CC2=O)cc1`, the MFC in data set [1] turned out to be 7.81 µg/mL (≈ 41.7 µM); against Candida tropicalis, 31.2 µg/mL (≈ 167 µM); against Aspergillus fumigatus it was 62.5 µg/mL (≈ 334 µM); against Aspergillus flavus, 15.6 µg/mL (≈ 83.5 µM); against Candida albicans, 31.2 µg/mL (≈ 167 µM); against Trichophyton rubrum, 3.9 µg/mL (≈ 20.8 µM). In addition, the MFC was 7.81 µg/mL (≈ 41.7 µM) in the data set with Saccharomyces cerevisiae, 3.9 µg/mL (≈ 20.8 µM) against Nannizzia gypsea, 31.2 µg/mL (≈ 167 µM) against Aspergillus niger and 7.81 µg/mL (≈ 41.7 µM) in the data set with Cryptococcus neoformans. For the same compound, the MIC worked out at 1.95 µg/mL (≈ 10.4 µM) in [1]; 15.6 µg/mL (≈ 83.5 µM) against Candida tropicalis; 31.2 µg/mL (≈ 167 µM) in the data set on Aspergillus fumigatus; 15.6 µg/mL (≈ 83.5 µM) against Aspergillus flavus; 15.6 µg/mL (≈ 83.5 µM) with Candida albicans; 1.95 µg/mL (≈ 10.4 µM) with Trichophyton rubrum. Besides, the MIC is 3.9 µg/mL (≈ 20.8 µM) against Saccharomyces cerevisiae, 1.95 µg/mL (≈ 10.4 µM) with Nannizzia gypsea, 15.6 µg/mL (≈ 83.5 µM) in the data set with Aspergillus niger and 3.9 µg/mL (≈ 20.8 µM) against Cryptococcus neoformans. Besides, in data set [2], the HC50 is over 250 µg/mL. Besides, the GI50 with NCI-H460, with MCF7 and with SF-268 was over 10 µg/mL throughout.
As to `COc1ccc(N2C(=O)C=CC2=O)cc1OC`, the MFC amounted to 7.81 µg/mL (≈ 33.5 µM) in [1]; 15.6 µg/mL (≈ 67 µM) against Candida tropicalis; 125 µg/mL (≈ 536 µM) against Aspergillus fumigatus; 125 µg/mL (≈ 536 µM) with Aspergillus flavus; 62.5 µg/mL (≈ 268 µM) against Candida albicans; 7.81 µg/mL (≈ 33.5 µM) with Trichophyton rubrum. Moreover, the minimal fungicidal concentration (MFC) with Saccharomyces cerevisiae was determined as 15.6 µg/mL (≈ 67 µM); against Nannizzia gypsea, 7.81 µg/mL (≈ 33.5 µM); in the data set on Aspergillus niger, 125 µg/mL (≈ 536 µM); against Cryptococcus neoformans, 15.6 µg/mL (≈ 67 µM). Moreover, the MIC in data set [1] was 3.9 µg/mL (≈ 16.7 µM); against Candida tropicalis, 15.6 µg/mL (≈ 67 µM); in the data set on Aspergillus fumigatus, 62.5 µg/mL (≈ 268 µM); in the data set on Aspergillus flavus, 62.5 µg/mL (≈ 268 µM); in the data set on Candida albicans it was 31.2 µg/mL (≈ 134 µM); against Trichophyton rubrum, 3.9 µg/mL (≈ 16.7 µM). Moreover, the MIC came to 7.81 µg/mL (≈ 33.5 µM) against Saccharomyces cerevisiae, 3.9 µg/mL (≈ 16.7 µM) in the data set on Nannizzia gypsea, 62.5 µg/mL (≈ 268 µM) against Aspergillus niger and 7.81 µg/mL (≈ 33.5 µM) in the data set on Cryptococcus neoformans. In [2], the HC50 is over 250 µg/mL. Further, the GI50 in the data set on NCI-H460, in the data set with MCF7 and in the data set with SF-268 was over 10 µg/mL throughout.
On to `CC1=CC(=O)N(CCc2ccccc2)C1=O`, for which the MFC amounted to 62.5 µg/mL (≈ 290 µM) in data set [1]; 250 µg/mL (≈ 1160 µM) against Candida tropicalis; 31.2 µg/mL (≈ 145 µM) in the data set with Aspergillus fumigatus; 250 µg/mL (≈ 1160 µM) against Aspergillus flavus; 125 µg/mL (≈ 581 µM) in the data set on Candida albicans; 15.6 µg/mL (≈ 72.6 µM) with Trichophyton rubrum. Also, the MFC against Saccharomyces cerevisiae was found to be 62.5 µg/mL (≈ 290 µM); against Nannizzia gypsea, 7.81 µg/mL (≈ 36.3 µM); with Aspergillus niger, 250 µg/mL (≈ 1160 µM); against Cryptococcus neoformans it was 62.5 µg/mL (≈ 290 µM). Also, the MIC in data set [1] was found to be 31.2 µg/mL (≈ 145 µM); with Candida tropicalis, 125 µg/mL (≈ 581 µM); against Aspergillus fumigatus it was 31.2 µg/mL (≈ 145 µM); against Aspergillus flavus, 62.5 µg/mL (≈ 290 µM); in the data set with Candida albicans, 62.5 µg/mL (≈ 290 µM); against Trichophyton rubrum, 7.81 µg/mL (≈ 36.3 µM). The MIC stood at 31.2 µg/mL (≈ 145 µM) with Saccharomyces cerevisiae, 3.9 µg/mL (≈ 18.1 µM) against Nannizzia gypsea, 62.5 µg/mL (≈ 290 µM) against Aspergillus niger and 31.2 µg/mL (≈ 145 µM) with Cryptococcus neoformans. Also, in data set [2], the HC50 is over 250 µg/mL. Besides, the GI50 in the data set with NCI-H460, in the data set on MCF7 and with SF-268 was over 10 µg/mL in each case.
With `CC1=CC(=O)N(CCCCc2ccccc2)C1=O`, the MFC was found to be 31.2 µg/mL (≈ 128 µM) in data set [1]; 125 µg/mL (≈ 514 µM) against Candida tropicalis; 62.5 µg/mL (≈ 257 µM) in the data set with Aspergillus fumigatus; 125 µg/mL (≈ 514 µM) against Aspergillus flavus; 125 µg/mL (≈ 514 µM) with Candida albicans; 15.6 µg/mL (≈ 64.2 µM) in the data set with Trichophyton rubrum. In addition, the MFC turned out to be 62.5 µg/mL (≈ 257 µM) in the data set with Saccharomyces cerevisiae, 15.6 µg/mL (≈ 64.2 µM) in the data set on Nannizzia gypsea, 125 µg/mL (≈ 514 µM) against Aspergillus niger and 62.5 µg/mL (≈ 257 µM) against Cryptococcus neoformans. The MIC in [1] stood at 31.2 µg/mL (≈ 128 µM); against Candida tropicalis it was 62.5 µg/mL (≈ 257 µM); against Aspergillus fumigatus, 31.2 µg/mL (≈ 128 µM); with Aspergillus flavus, 62.5 µg/mL (≈ 257 µM); against Candida albicans it was 62.5 µg/mL (≈ 257 µM); in the data set on Trichophyton rubrum it was 3.9 µg/mL (≈ 16 µM). The MIC was found to be 31.2 µg/mL (≈ 128 µM) with Saccharomyces cerevisiae, 3.9 µg/mL (≈ 16 µM) against Nannizzia gypsea, 62.5 µg/mL (≈ 257 µM) in the data set on Aspergillus niger and 31.2 µg/mL (≈ 128 µM) against Cryptococcus neoformans. The HC50 in data set [2] is over 250 µg/mL. The GI50 in the data set with NCI-H460, in the data set with MCF7 and with SF-268 was over 10 µg/mL in each case.

One may read the MFC as the lowest tested concentration that kills the fungus rather than only halting it. A high value points to weaker fungicidal potency. Broadly, the MIC is the smallest concentration in the dilution series that meets the test's criterion for growth inhibition. A lower MIC goes with greater potency. The HC50 is the concentration that lyses half of the red blood cells. By GI50 is commonly meant the concentration giving 50% growth inhibition.

These data come from ChEMBL document CHEMBL1772954, “Antifungal, cytotoxic and SAR studies of a series of N-alkyl, N-aryl and N-alkylphenyl-1,4-pyrrolediones and related compounds” (Bioorg Med Chem, 2011).
